From ChEMBL document CHEMBL3822380, “Simple avarone mimetics as selective agents against multidrug resistant cancer cells” (Eur J Med Chem, 2016)
Converted amounts (≈) assume the structure as drawn. The source made the active and inactive calls.

Assays:
[1] = system: Salmonella enteritidis; test: Antibacterial activity against Salmonella enterica subsp. enterica serovar Enteritidis ATCC 13076 by broth microdilution method; type: functional
Procedure, shortened: (§1)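 Broth microdilution per NCCLS. Compounds dissolved in DMSO as 10 mg/mL stock, diluted in Mueller Hinton broth (bacteria) or Sabouraud dextrose broth (fungi). Amikacin served as the positive control for bacteria and nystatin for fungi.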

[2] = system: Micrococcus luteus; test: Antibacterial activity against Micrococcus luteus ATCC 10240 by broth microdilution method; type: functional; procedure, shortened: as §1
[3] = system: Kocuria rhizophila; test: Antibacterial activity against Kocuria rhizophila ATCC 9341 by broth microdilution method; type: functional; conditions: DC2201; procedure, shortened: as §1
[4] = system: Pseudomonas aeruginosa; test: Antibacterial activity against Pseudomonas aeruginosa ATCC 9027 by broth microdilution method; type: functional; procedure, shortened: as §1
[5] = system: Bacillus spizizenii; test: Antibacterial activity against Bacillus subtilis ATCC 6633 by broth microdilution method; type: functional; procedure, shortened: as §1
[6] = system: Staphylococcus aureus; test: Antibacterial activity against Staphylococcus aureus ATCC 6538 by broth microdilution method; type: functional; procedure, shortened: as §1
[7] = system: Clostridium sporogenes; test: Antibacterial activity against Clostridium sporogenes ATCC 19404 by broth microdilution method; type: functional; procedure, shortened: as §1
[8] = system: Proteus hauseri; test: Antibacterial activity against Proteus hauseri ATCC 13315 by broth microdilution method; type: functional; procedure, shortened: as §1
[9] = system: Micrococcus luteus; test: Antibacterial activity against Micrococcus luteus ATCC 4698 by broth microdilution method; type: functional; conditions: NCTC 2665; procedure, shortened: as §1
[10] = system: Escherichia coli; test: Antibacterial activity against Escherichia coli ATCC 25922 by broth microdilution method; type: functional; procedure, shortened: as §1
[11] = system: NCI-H460; test: Cytotoxicity against human NCI-H460 cells after 72 hrs by MTT assay; type: functional, cell-based; conditions: NCI-H460, 72 h
Procedure, shortened: (§2)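 Seeding in 96-well plates at 1000 (NCI-H460), 2000 (NCI-H460/R) or 4000 (HaCaT) cells/well, treated after 24 h for 72 h. MTT at 0.4 mg/mL final, 4 h at 37 °C. Formazan dissolved in DMSO, absorbance read at 540 nm. Inhibition % = (1 − A treated/A untreated)×100. IC30 and IC50 obtained by linear regression.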

[12] = system: Aspergillus brasiliensis; test: Antifungal activity against Aspergillus brasiliensis ATCC 16404 by broth microdilution method; type: functional; procedure, shortened: as §1
[13] = system: Candida albicans; test: Antifungal activity against Candida albicans ATCC 10231 by broth microdilution method; type: functional; procedure, shortened: as §1
[14] = system: NCI-H460; test: Cytotoxicity against multidrug resistant human NCI-H460 cells after 72 hrs by MTT assay; type: functional, cell-based; conditions: NCI-H460, 72 h; procedure, shortened: as §2
[15] = system: Saccharomyces cerevisiae; test: Antifungal activity against Saccharomyces cerevisiae ATCC 9763 by broth microdilution method; type: functional; procedure, shortened: as §1
[16] = system: HaCaT; test: Cytotoxicity against human HaCaT cells after 72 hrs by MTT assay; type: cell-based; conditions: for IC50: Homo sapiens, HaCaT; for IC30: human, hacat; procedure, shortened: as §2
[17] = Selectivity ratio of IC30/IC50 for human HaCaT cells to IC30/IC50 for human NCI-H460 cells; type: ADME, cell-based; conditions: HaCaT cells versus NCI-H460 cells
Procedure, shortened: (§3)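 Fold threshold of 1.5 used to call selectivity to cancer cells, resistance, or selectivity to MDR cells.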

[18] = Selectivity ratio of IC30/IC50 for human HaCaT cells to IC30/IC50 for multidrug resistant human NCI-H460 cells; type: ADME, cell-based; conditions: HaCaT cells versus multidrug resistant NCI-H460 cells; procedure, shortened: as §3
[19] = system: NCI-H460; test: Induction of apoptosis in multidrug resistant human NCI-H460 cells assessed as dead cells at 25 uM after 72 hrs by annexin-V/propidium iodide staining-based flow cytometric analysis (reference value: 1.5%); type: functional
[20] = system: HaCaT; test: Induction of apoptosis in human HaCaT cells assessed as early apoptotic cells at 25 uM after 72 hrs by annexin-V/propidium iodide staining-based flow cytometric analysis (reference value: 0.2%); type: cell-based
[21] = system: NCI-H460; test: Induction of apoptosis in multidrug resistant human NCI-H460 cells assessed as late apoptotic/necrotic cells at 25 uM after 72 hrs by annexin-V/propidium iodide staining-based flow cytometric analysis (reference value: 1%); type: functional
[22] = system: NCI-H460; test: Induction of apoptosis in human NCI-H460 cells assessed as live cells at 25 uM after 72 hrs by annexin-V/propidium iodide staining-based flow cytometric analysis (reference value: 98.3%); type: functional
[23] = system: HaCaT; test: Induction of apoptosis in human HaCaT cells assessed as late apoptotic/necrotic cells at 25 uM after 72 hrs by annexin-V/propidium iodide staining-based flow cytometric analysis (reference value: 0.2%); type: cell-based
[24] = system: NCI-H460; test: Induction of apoptosis in human NCI-H460 cells assessed as dead cells at 25 uM after 72 hrs by annexin-V/propidium iodide staining-based flow cytometric analysis (reference value: 1.2%); type: functional
[25] = Induction of apoptosis in human HaCaT cells assessed as live cells at 25 uM after 72 hrs by annexin-V/propidium iodide staining-based flow cytometric analysis (reference value: 96.8%); type: cell-based; conditions: read-out: Activity
[26] = system: NCI-H460; test: Induction of apoptosis in human NCI-H460 cells assessed as early apoptotic cells at 25 uM after 72 hrs by annexin-V/propidium iodide staining-based flow cytometric analysis (reference value: 0.3%); type: functional
[27] = system: NCI-H460; test: Induction of apoptosis in multidrug resistant human NCI-H460 cells assessed as live cells at 25 uM after 72 hrs by annexin-V/propidium iodide staining-based flow cytometric analysis (reference value: 96.4%); type: functional
[28] = system: NCI-H460; test: Induction of apoptosis in human NCI-H460 cells assessed as late apoptotic/necrotic cells at 25 uM after 72 hrs by annexin-V/propidium iodide staining-based flow cytometric analysis (reference value: 0.2%); type: functional
[29] = system: HaCaT; test: Induction of apoptosis in human HaCaT cells assessed as dead cells at 25 uM after 72 hrs by annexin-V/propidium iodide staining-based flow cytometric analysis (reference value: 2.8%); type: cell-based
[30] = system: NCI-H460; test: Induction of apoptosis in multidrug resistant human NCI-H460 cells assessed as early apoptotic cells at 25 uM after 72 hrs by annexin-V/propidium iodide staining-based flow cytometric analysis (reference value: 1.1%); type: functional
[31] = system: NCI-H460; test: Induction of superoxide anion generation in multidrug resistant human NCI-H460 cells at 25 uM after 72 hrs by DHE staining-based flow cytometric analysis relative to control; type: functional, cell-based
Procedure, shortened: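 Seeded as for cell death (50,000 or 100,000 cells/well), treated 72 h at 25 µM, with CDDP 5 µM as control. Adherent cells trypsinized and loaded with 1 µM DHE for 30 min at 37 °C in the dark, then washed twice in PBS. Flow cytometry at ex 488/em 585 nm (FL2-H). Mean fluorescence intensity corrected for autofluorescence and compared with untreated control.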

Molecule	MIC [1]	MIC [2]	MIC [3]	MIC [4]	MIC [5]	MIC [6]	MIC [7]	MIC [8]	MIC [9]	MIC [10]	IC30 [11]	IC50 [11]	MIC [12]	MIC [13]	IC30 [14]	IC50 [14]	MIC [15]	IC50 [16]	IC30 [16]	also measured
NCC[C@H](O)C(=O)N[C@@H]1C[C@H](N)[C@@H](O[C@H]2O[C@H](CN)[C@@H](O)[C@H](O)[C@H]2O)[C@H](O)[C@H]1O[C@H]1O[C@H](CO)[C@@H](O)[C@H](N)[C@H]1O [AMIKACIN]	14 µM (≈ 8.2 µg/mL)	14 µM (≈ 8.2 µg/mL)	3 µM (≈ 1.76 µg/mL)	85 µM (≈ 49.8 µg/mL)	72 µM (≈ 42.2 µg/mL)	19 µM (≈ 11.1 µg/mL)	26 µM (≈ 15.2 µg/mL)	12 µM (≈ 7.03 µg/mL)	3 µM (≈ 1.76 µg/mL)	9 µM (≈ 5.27 µg/mL)	–	–	–	–	–	–	–	–	–	–
CCNC1=CC(=O)C(C(C)(C)C)=CC1=O	758 µM (≈ 157 µg/mL)	48 µM (≈ 9.95 µg/mL)	758 µM (≈ 157 µg/mL)	3020 µM (≈ 626 µg/mL)	1510 µM (≈ 313 µg/mL)	96 µM (≈ 19.9 µg/mL)	1510 µM (≈ 313 µg/mL)	1510 µM (≈ 313 µg/mL)	1510 µM (≈ 313 µg/mL)	188 µM (≈ 39 µg/mL)	45 µM	64 µM	381 µM (≈ 79 µg/mL)	1510 µM (≈ 313 µg/mL)	45 µM	65 µM	3020 µM (≈ 626 µg/mL)	75 µM	50 µM	–
CNC1=CC(=O)C=C(C(C)(C)C)C1=O	1620 µM (≈ 313 µg/mL)	202 µM (≈ 39 µg/mL)	813 µM (≈ 157 µg/mL)	3240 µM (≈ 626 µg/mL)	1620 µM (≈ 313 µg/mL)	51 µM (≈ 9.86 µg/mL)	1620 µM (≈ 313 µg/mL)	1620 µM (≈ 313 µg/mL)	1620 µM (≈ 313 µg/mL)	202 µM (≈ 39 µg/mL)	14 µM	25 µM	103 µM (≈ 19.9 µg/mL)	1620 µM (≈ 313 µg/mL)	15 µM	23 µM	3240 µM (≈ 626 µg/mL)	10 µM	8 µM	–
CCCCNC1=CC(=O)C=C(C(C)(C)C)C1=O	620 µM (≈ 146 µg/mL)	9 µM (≈ 2.12 µg/mL)	–	620 µM (≈ 146 µg/mL)	1240 µM (≈ 291 µg/mL)	9 µM (≈ 2.12 µg/mL)	1240 µM (≈ 291 µg/mL)	–	154 µM (≈ 36.2 µg/mL)	9 µM (≈ 2.12 µg/mL)	4 µM	14 µM	620 µM (≈ 146 µg/mL)	77 µM (≈ 18.1 µg/mL)	4 µM	13 µM	154 µM (≈ 36.2 µg/mL)	11 µM	7 µM	–
NYSTATIN	–	–	–	–	–	–	–	–	–	–	–	–	1350 µM	2700 µM	–	–	1350 µM	–	–	–
CCNC1=CC(=O)C=C(C(C)(C)C)C1=O	381 µM (≈ 79 µg/mL)	24 µM (≈ 4.97 µg/mL)	381 µM (≈ 79 µg/mL)	758 µM (≈ 157 µg/mL)	758 µM (≈ 157 µg/mL)	24 µM (≈ 4.97 µg/mL)	758 µM (≈ 157 µg/mL)	758 µM (≈ 157 µg/mL)	758 µM (≈ 157 µg/mL)	24 µM (≈ 4.97 µg/mL)	4 µM	13 µM	48 µM (≈ 9.95 µg/mL)	1510 µM (≈ 313 µg/mL)	5 µM	14 µM	1510 µM (≈ 313 µg/mL)	30 µM	22 µM	selectivity ratio [17]: ≤ 1.5; selectivity ratio [18]: ≤ 1.5
CNC1=CC(=O)C(C(C)(C)C)=CC1=O	813 µM (≈ 157 µg/mL)	103 µM (≈ 19.9 µg/mL)	409 µM (≈ 79 µg/mL)	1620 µM (≈ 313 µg/mL)	813 µM (≈ 157 µg/mL)	25 µM (≈ 4.83 µg/mL)	813 µM (≈ 157 µg/mL)	813 µM (≈ 157 µg/mL)	831 µM (≈ 161 µg/mL)	104 µM (≈ 20.1 µg/mL)	34 µM	63 µM	51 µM (≈ 9.86 µg/mL)	1620 µM (≈ 313 µg/mL)	31 µM	58 µM	1620 µM (≈ 313 µg/mL)	28 µM	17 µM	–
CCCCCCCCNC1=CC(=O)C(C[C@]2(C)[C@@H](C)CC[C@]3(C)C(C)=CCC[C@@H]23)=CC1=O	–	–	–	–	–	–	–	–	–	–	> 100 µM	> 100 µM	–	–	> 100 µM	> 100 µM	–	> 100 µM	> 100 µM	Activity [19]: 3.1%; Activity [20]: 0.1%; Activity [21]: 0.7%; Activity [22]: 95.1%; Activity [23]: 0.7%; Activity [24]: 4.6%; viability at 72 h, 25 µM [25]: 93.4%; Activity [26]: 0%; Activity [27]: 96.1%; Activity [28]: 0.3%; Activity [29]: 5.8%; Activity [30]: 0.1%; Activity [31]: inactive
